Measurements from different studies.
Each line is one published result; the experiments were not run side by side.
Target: Cyclin-dependent kinase 15 (CDK15, Homo sapiens, UniProt Q96Q40)

SMILES | assay | conditions | remaining binding [%]
COc1cnc(Nc2cccc(S(N)(=O)=O)c2)nc1N1CCN(c2ccccc2)CC1 | binding, competition with immobilised ligand | 1 µM | 93
O=C(NCC1CCOCC1)c1n[nH]cc1NC(=O)c1c(F)cccc1F | binding, competition with immobilised ligand | 1 µM | 82
CCN1CCN(Cc2ccc(C(=O)Nc3ccc(C)c(Oc4ccc5c(c4)CC(=O)N5)c3)cc2C(F)(F)F)CC1 | binding, competition with immobilised ligand | 1 µM | 100
CS(=O)(=O)c1cc(C2(NC(=O)c3cncc4c3cnn4-c3ccc(F)cc3)CC2)ccn1 | cell-free assay, competition with immobilised ligand | 1 µM | 100
N[C@H]1CCN(c2nccc(-c3cnn4ncccc34)n2)C1 | binding | 1 µM | 100
O=C(NCCCN1CCOCC1)c1ccc(Nc2nccc(-c3cc4ccccc4s3)n2)cc1 | binding, competition with immobilised ligand | 1 µM | 87
COc1ccnn2ncc(-c3ccnc(N(C)C)n3)c12 | binding | 1 µM | 41
CCc1ccccc1C(=O)Nc1n[nH]c2c(C)c(F)c(C3C(C#N)=C(C)N(C)C(C)=C3C#N)cc12 | cell-free assay, competition with immobilised ligand | 1 µM | 95
CN(CCCC(F)(F)F)c1nccc(-c2cnn3ncccc23)n1 | binding | 1 µM | 100
Nc1ncc2c(n1)-c1c([nH]c3ccc(C#CC4CC4)cc13)CCCC2 | binding, competition with immobilised ligand | 1 µM | 96
COc1cccc(CNC(=O)c2nc3scc(COCc4ccc(C(=O)O)cc4)c3c(=O)[nH]2)c1 | cell-free assay, competition with immobilised ligand | 1 µM | 97.6
O=C(NCCCN1CCOCC1)c1ccc(Nc2ncc(Cl)c(-c3ccc(Cl)s3)n2)cc1 | binding, competition with immobilised ligand | 1 µM | 89
COc1cnc(Nc2cccc(S(N)(=O)=O)c2)nc1N1CCN(c2ccccc2)C(=O)C1 | binding, competition with immobilised ligand | 1 µM | 100
CN(C)c1nccc(-c2cnn3ncccc23)n1 | binding | 1 µM | 100
CCOC(=O)c1cc2cc(-c3cc(C(=O)NCc4ccc(C(=O)O)cc4)nn3C)ccc2[nH]1 | cell-free assay, competition with immobilised ligand | 0.1 µM | 93
O=C(c1ccc(Nc2ncc(Cl)c(-c3cc4ccccc4s3)n2)cc1)N1CCC(N2CCCC2)CC1 | binding, competition with immobilised ligand | 1 µM | 70
c1cnn2ncc(-c3ccnc(N4CCC45COC5)n3)c2c1 | binding | 1 µM | 85
O=S(=O)(NC1CCC(c2cc(F)ccc2F)(S(=O)(=O)c2ccc(Cl)cc2)CC1)C(F)(F)F (stereo not shown) | cell-free assay, competition with immobilised ligand | 1 µM | 100
Cc1cnn2ncc(-c3ccnc(N(C)C)n3)c2c1 | binding | 1 µM | 100
Cc1nc(N2CC[C@@H](O)C2)ncc1-c1cc(C(F)(F)F)cc2[nH]ncc12 | binding, competition with immobilised ligand | 1 µM | 81
C[C@H]1CCN(c2nccc(-c3cnn4ncccc34)n2)C1 | binding | 1 µM | 56
O=C(O)c1cc(-c2ccc(C3CCNCC3)cc2)c2ccc(-c3ccc(C(F)(F)F)cc3)cc2c1 | cell-free assay, competition with immobilised ligand | 1 µM | 96
